Measurements published in ChEMBL document CHEMBL1137540, “Synthesis and in vitro evaluation of leishmanicidal and trypanocidal activities of N-quinolin-8-yl-arylsulfonamides” (Bioorg Med Chem, 2007).

Legend:
[1] = Cytotoxicity against Vero cells by MTT assay; type: cell-based; details: African green monkey
Outline: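 Vero cells were exposed to compounds for 72 h at 37 °C, then incubated with MTT for 4 h. Formazan was dissolved in DMSO and read at 540 nm. CC50 was derived by linear regression, with ANOVA and Dunnett's test.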

[2] = tested on: Leishmania amazonensis; assay: Antiprotozoal activity against Leishmania amazonensis 575 in vero cells; type: functional, organism-based; details: promastigotes, in the assay text read “promastigotes” for “in vero cells”
Outline: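 Axenic growth assay: L. amazonensis 575 promastigotes were grown in Schneider's medium with 5% heat-inactivated FBS, and T. cruzi Y epimastigotes in LIT medium with 10% FBS. Parasites at 1 × 10^6 cells/ml were exposed to 0.2–100 µM for 72 h at 28 °C. Survivors were counted in a Neubauer chamber. Three experiments were run in triplicate, and IC50 was derived by linear regression.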

[3] = tested on: Trypanosoma cruzi; assay: Antiprotozoal activity against Trypanosoma cruzi Y in vero cells; type: functional, organism-based
[4] = tested on: Leishmania chagasi; assay: Antiprotozoal activity against Leishmania chagasi PP75 in vero cells; type: functional, organism-based
[5] = tested on: Leishmania amazonensis; assay: Reduction of Leishmania amazonensis 575 infection in mouse peritoneal macrophage at 5 uM after 48 hrs; type: functional; set-up: scale not given: the % may be the effect or the level left
Outline: (§1)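 Peritoneal macrophages from female albino Swiss mice were grown on glass slides in DMEM with 20% heat-inactivated FBS at 37 °C, 5% CO2. Cells were infected with L. amazonensis promastigotes at 1:10 cell:parasite for 4 h, then treated for 48 h. Slides were methanol-fixed and Giemsa-stained, and 500 random cells were scored for infection rate. Values are the mean of two experiments.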

[6] = tested on: Leishmania amazonensis; assay: Reduction of Leishmania amazonensis 575 infection in mouse peritoneal macrophage at 25 uM after 48 hrs; type: functional; set-up: scale not given: the % may be the effect or the level left; outline: as §1
[7] = tested on: Leishmania amazonensis; assay: Reduction of Leishmania amazonensis 575 infection in mouse peritoneal macrophage at 1 uM after 48 hrs; type: functional; set-up: scale not given: the % may be the effect or the level left; outline: as §1
[8] = tested on: Leishmania amazonensis; assay: Reduction of Leishmania amazonensis 575 amastigotes infection in mouse peritoneal macrophage at 10 uM after 48 hrs; type: functional; set-up: scale not given: the % may be the effect or the level left; outline: as §1
[9] = tested on: Trypanosoma cruzi; assay: Reduction of Trypanosoma cruzi Y amastigotes infection in Vero cells at 25 uM after 48 hrs; type: functional; set-up: scale not given: the % may be the effect or the level left
Outline: (§2)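 Vero cells on glass slides in DMEM with 5% FBS at 37 °C, 5% CO2 were infected with culture-derived trypomastigotes at 1:10 cell:parasite for 6 h. Non-adherent parasites were washed off, and cells were treated for 48 h. Slides were methanol-fixed and Giemsa-stained, and 500 random cells were examined at 1000× for infection rate. Values are the mean of two experiments.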

[10] = tested on: Trypanosoma cruzi; assay: Reduction of Trypanosoma cruzi Y amastigotes infection in Vero cells at 5 uM after 48 hrs; type: functional; set-up: scale not given: the % may be the effect or the level left; outline: as §2
[11] = tested on: Trypanosoma cruzi; assay: Reduction of Trypanosoma cruzi Y amastigotes infection in Vero cells at 1 uM after 48 hrs; type: functional; set-up: scale not given: the % may be the effect or the level left; outline: as §2

SMILES | CC50 [1] [µM] | IC50 [2] [µM] | IC50 [3] [µM] | IC50 [4] [µM] | Activity [5] [%] | Activity [6] | Activity [7] [%] | Activity [8] [%] | Activity [9] [%] | Activity [10] [%] | Activity [11] [%]
O=S(=O)(Nc1cccc2cccnc12)c1ccc(Br)cc1 | 88.7 | 4.94 | > 100 | 2.99 | – | – | – | – | – | – | –
CCCc1ccc(S(=O)(=O)Nc2cccc3cccnc23)cc1 | 64.4 | 14.5 | > 100 | 14 | 52.2 | 63.7% | 18.7 | – | – | – | –
O=S(=O)(Nc1cccc2cccnc12)c1cc(Br)c(Br)s1 | 68.7 | 2.85 | > 100 | 0.53 | – | – | – | – | – | – | –
O=[N+]([O-])c1ccc(S(=O)(=O)Nc2cccc3cccnc23)cc1 | – | > 100 | > 100 | > 100 | – | – | – | – | – | – | –
CC(C)c1cc(C(C)C)c(S(=O)(=O)Nc2cccc3cccnc23)c(C(C)C)c1 | – | > 100 | > 100 | > 100 | – | – | – | – | – | – | –
O=S(=O)(Nc1cccc2cccnc12)c1ccc(F)cc1 | – | > 100 | > 100 | > 100 | – | – | – | – | – | – | –
C[C@@H]1[C@H](O)[C@@H](C)/C=C/C=C/C=C/C=C/C=C/C=C/C=C/[C@H](O[C@@H]2O[C@H](C)[C@@H](O)[C@H](N)[C@@H]2O)C[C@@H]2O[C@](O)(C[C@@H](O)C[C@@H](O)[C@H](O)CC[C@@H](O)C[C@@H](O)CC(=O)O[C@H]1C)C[C@H](O)[C@H]2C(=O)O [AMPHOTERICIN B] | 98.4 | 0.31 | – | 0.25 | – | – | – | 97 | – | – | –
CCCc1ccc(S(=O)(=O)Nc2cc(OC)cc3ccc(C)nc23)cc1 | – | > 100 | > 100 | > 100 | – | – | – | – | – | – | –
CN(C)c1cccc2c(S(=O)(=O)Nc3cccc4cccnc34)cccc12 | 84.2 | 7.18 | > 100 | 3.53 | 48.2 | Toxic | 25.7 | – | – | – | –
O=S(=O)(Nc1cccc2cccnc12)c1cnc(Cl)c(Br)c1 | 67.4 | 2.25 | 31.8 | 0.56 | 67.1 | 84.8% | 52 | – | 96.4 | 85.2 | 78.6
CCCc1ccc(S(=O)(=O)Nc2c(Br)cc(Br)c3cccnc23)cc1 | – | > 100 | > 100 | > 100 | – | – | – | – | – | – | –
O=S(=O)(Nc1cccc2cccnc12)c1ccc(-c2ccccc2)cc1 | 245 | 6.27 | > 100 | 2.18 | 72.3 | 82.1% | 60 | – | – | – | –
O=S(=O)(Nc1cccc2cccnc12)c1cc(F)cc(F)c1 | 66.3 | 2.12 | > 100 | 0.45 | – | – | – | – | – | – | –
O=C(Cn1ccnc1[N+](=O)[O-])NCc1ccccc1 [BENZNIDAZOLE] | > 1000 | – | 14.6 | – | – | – | – | – | 92 | – | –
